ChEMBL document CHEMBL5252546, “Salutaxel, a Conjugate of Docetaxel and a Muramyl Dipeptide (MDP) Analogue, Acts as Multifunctional Prodrug That Inhibits Tumor Growth and Metastasis” (J Med Chem, 2018)
pIC50: −log10 of the molar value. The source made the active and inactive calls. The calls are words filed in the database; no cut-off is given here.

Legend:
4T1 [1] = assay: Antitumor activity against mouse 4T1 cells implanted in BALB/c mouse assessed as decrease in lung injury at 5.7 mg/kg,iv administrated once per week for 4 weeks by H and E staining based assay; type: functional, organism-based
In short: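 BALB/c mice bearing orthotopic mammary fat pad 4T1 tumors, dosed iv weekly for 4 weeks with saline vehicle as control. Lung sections stained with hematoxylin and eosin and examined by light microscopy at 40× for metastasis, inflammatory infiltration and alveolar wall thickening.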

[2] = Cmax in mouse tumor implanted with mouse 4T1 cells at 5.7 mg/kg,iv measured upto 72 hrs; type: ADME, organism-based, Neoplasm; set-up: time < 72 hrs, dose 5.7 mg/kg, route iv
4T1 [3] = assay: Antitumor activity against mouse 4T1 cells implanted in BALB/c mouse assessed as decrease in lung MMP2 expression level at 5.7 mg/kg,iv administrated once per week for 4 weeks in presence of compound 5b by western blot assay; type: functional, organism-based
In short: (§1)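 4T1 cells injected into mammary fat pads of BALB/c mice. Saline vehicle or test article given iv once weekly for 4 weeks. Spleen, lung and tumor lysates immunoblotted for MMP2/MMP9 with β-actin as loading control. Bands averaged over five mice per group, representative of two independent experiments.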

4T1 [4] = assay: Antitumor activity against mouse 4T1 cells implanted in BALB/c mouse assessed as decrease in tumor MMP2 expression level at 5.7 mg/kg,iv administrated once per week for 4 weeks by western blot assay; type: functional, organism-based; in short: as §1
[5] = Half life in mouse tumor implanted with mouse 4T1 cells at 5.7 mg/kg,iv measured upto 72 hrs; type: ADME, organism-based, Neoplasm
[6] = Cmax in male rat at 4 mg/kg,iv measured upto 24 hrs; type: ADME, organism-based; set-up: time < 24 hrs, dose 4 mg/kg, route iv; settings: in vivo
In short: (§2)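 Rats were given a single iv injection at 2, 4 or 8 mg/kg. Plasma parent drug and released docetaxel were followed over time. Cmax, Tmax, AUC, MRT, t1/2, CL and Vss were reported for males, females and all animals combined.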

[7] = Half life in rat at 4 mg/kg,iv measured upto 24 hrs; type: ADME, organism-based; settings: in vivo
NCI-H23 = assay: Antiproliferative activity against human NCI-H23 cells assessed inhibition of cell growth incubated for 72 hrs by SRB assay; type: functional, cell-based; settings: NCI-H23, 72 h
[8] = Half life in female rat at 4 mg/kg,iv measured upto 24 hrs; type: ADME, organism-based; settings: in vivo
[9] = AUC (0-t) in mouse plasma implanted with mouse 4T1 cells at 10 mg/kg,iv measured upto 72 hrs; type: ADME, organism-based; set-up: dose 10 mg/kg, time < 72 hrs, route iv
In short: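 4T1 tumor-bearing mice (4T1 cells implanted in the mammary fat pad) received a single iv dose of 10 mg/kg. Plasma and tumor tissue were sampled up to 72 h, with n = 6. Levels of parent and of released docetaxel were measured. AUC came from noncompartmental analysis, reported as mean ± SD.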

[10] = Clearance in Beagle dog at 1 mg/kg,iv measured upto 24 hrs; type: ADME, organism-based, Canis lupus familiaris; settings: in vivo
In short: (§3)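 Beagle dogs were given a single iv infusion at 1, 2 or 4 mg/kg. Plasma parent drug and released docetaxel were followed over time. Cmax, Tmax, AUC, MRT, t1/2, CL and Vss were reported by sex and for all dogs combined.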

[11] = AUC (0-t) in male rat at 4 mg/kg,iv measured upto 24 hrs; type: ADME, organism-based; set-up: time < 24 hrs, dose 4 mg/kg, route iv; settings: in vivo
In short: (§4)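 Single iv dose: rats 2, 4 or 8 mg/kg by intravenous injection; Beagle dogs 1, 2 or 4 mg/kg by intravenous infusion. Plasma concentration–time data were analysed by sex and pooled. Reported parameters: Cmax, Tmax, AUC0−t, AUC0−∞, MRT0−∞, t1/2, CL, Vss, given as mean ± SD.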

[12] = Toxicity in Beagle dog assessed as effect on respiratory frequency at 1 to 4 mg/kg,iv; type: organism-based, Canis lupus familiaris; settings: in vivo, dose 1-4 mg/kg
[13] = Drug metabolism in dog hepatocytes assessed as MDA-205 metabolite formation at 20 uM incubated for 180 mins; type: ADME, cell-based, Canis lupus familiaris, Hepatocyte; settings: 3 h
[14] = AUC (0-infinity) in Beagle dog at 4 mg/kg,iv measured upto 24 hrs; type: ADME, organism-based, Canis lupus familiaris; set-up: time < 24 hrs, dose 4 mg/kg, route iv; settings: in vivo; in short: as §4
[15] = Half life in female rat at 2 mg/kg,iv measured upto 24 hrs; type: ADME, organism-based; settings: in vivo
Cytochrome P450 2D6 = Cytochrome P450 2D6 (Homo sapiens, UniProt P10635); assay: Inhibition of CYP2D6 in human liver microsomes using probe substrate at 0.1 to 100 uM in presence of NADPH; type: ADME, Microsome; settings: dose 0.1-100 µM
[16] = AUC (0-infinity) in male Beagle dog at 1 mg/kg,iv measured upto 24 hrs; type: ADME, organism-based, Canis lupus familiaris; set-up: dose 1 mg/kg, time < 24 hrs, route iv; settings: in vivo; in short: as §4
MDA-MB-468 = assay: Antiproliferative activity against human MDA-MB-468 cells assessed inhibition of cell growth incubated for 72 hrs by SRB assay; type: functional, cell-based; settings: MDA-MB-468, 72 h
[17] = Drug metabolism in human hepatocytes assessed as docetaxel metabolite formation at 20 uM incubated for 180 mins; type: ADME, cell-based, Hepatocyte; settings: 3 h
[18] = Volume of distribution at steady state in male rat at 8 mg/kg,iv measured upto 24 hrs; type: ADME, organism-based; settings: in vivo, read-out: Vdss
[19] = Cmax in mouse plasma implanted with mouse 4T1 cells at 10 mg/kg,iv measured upto 72 hrs; type: ADME, organism-based; set-up: dose 10 mg/kg, time < 72 hrs, route iv
In short: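 BALB/c mice carried 4T1 cells implanted in the mammary fat pad and received a single iv dose of 10 mg/kg. Parent drug and released docetaxel were assayed in plasma and tumor tissue up to 72 h. Parameters came from noncompartmental analysis, n = 6, mean ± SD.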

[20] = Cmax in female rat at 2 mg/kg,iv measured upto 24 hrs; type: ADME, organism-based; set-up: time < 24 hrs, dose 2 mg/kg, route iv; settings: in vivo; in short: as §2
[21] = Clearance in male Beagle dog at 2 mg/kg,iv measured upto 24 hrs; type: ADME, organism-based, Canis lupus familiaris; settings: in vivo; in short: as §3
[22] = Clearance in Beagle dog at 4 mg/kg,iv measured upto 24 hrs; type: ADME, organism-based, Canis lupus familiaris; settings: in vivo; in short: as §3
[23] = Tmax in mouse tumor implanted with mouse 4T1 cells at 10 mg/kg,iv measured upto 72 hrs; type: ADME, organism-based, Neoplasm
[24] = Volume of distribution at steady state in female rat at 4 mg/kg,iv measured upto 24 hrs; type: ADME, organism-based; settings: in vivo, read-out: Vdss
4T1 [25] = assay: Antitumor activity against mouse 4T1 cells implanted in BALB/c mouse assessed as decrease in lung MMP9 expression level at 5 to 20 mg/kg,iv administrated once per week for 4 weeks by western blot assay; type: functional, organism-based; settings: dose 5-20 mg/kg
In short: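 4T1 fat-pad model in BALB/c mice, iv once weekly for 4 weeks; MMP9, MMP2 and NOD1 in spleen, lung and tumour by western blot, β-actin loading control; bands averaged over five mice per group, representative of two independent experiments.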

[26] = Drug excretion in rat urine at 4 mg/kg,iv measured upto 72 hrs; type: ADME, organism-based; settings: read-out: Drug excretion
[27] = AUC (0-t) in female rat at 2 mg/kg,iv measured upto 24 hrs; type: ADME, organism-based; set-up: time < 24 hrs, dose 2 mg/kg, route iv; settings: in vivo; in short: as §4
4T1 [28] = assay: Antitumor activity against mouse 4T1 cells implanted in BALB/c mouse assessed as decrease in neutrophil in peripheral blood at 20 mg/kg,iv administrated qd for 2 days by blood smear staining microscopic analysis; type: functional, organism-based; settings: time 2.0 day
In short: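 Day 19 after 4T1 implantation, mice randomised into five groups; iv vehicle or 20 mg/kg plus ip C12-iE-DAP (50 μg/mouse) and MDP (100 μg/mouse) once daily for 2 days; blood taken 6 h later; neutrophils/leukocytes counted on stained blood smears at 1000× light microscopy.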

[29] = MRT (0 to infinity) in female Beagle dog at 2 mg/kg,iv measured upto 24 hrs; type: ADME, organism-based, Canis lupus familiaris; settings: in vivo
[30] = Toxicity in Beagle dog assessed as effect on electrocardiogram index at 1 to 4 mg/kg,iv; type: organism-based, Canis lupus familiaris; settings: in vivo, dose 1-4 mg/kg
[31] = Cmax in rat at 2 mg/kg,iv measured upto 24 hrs; type: ADME, organism-based; set-up: time < 24 hrs, dose 2 mg/kg, route iv; settings: in vivo; in short: as §2
[32] = Stability in mouse plasma assessed as compound remaining at 40 uM incubated for 6 hrs; type: ADME, cell-free

Cytochrome P450 2D6, sequence (P10635 whole entry): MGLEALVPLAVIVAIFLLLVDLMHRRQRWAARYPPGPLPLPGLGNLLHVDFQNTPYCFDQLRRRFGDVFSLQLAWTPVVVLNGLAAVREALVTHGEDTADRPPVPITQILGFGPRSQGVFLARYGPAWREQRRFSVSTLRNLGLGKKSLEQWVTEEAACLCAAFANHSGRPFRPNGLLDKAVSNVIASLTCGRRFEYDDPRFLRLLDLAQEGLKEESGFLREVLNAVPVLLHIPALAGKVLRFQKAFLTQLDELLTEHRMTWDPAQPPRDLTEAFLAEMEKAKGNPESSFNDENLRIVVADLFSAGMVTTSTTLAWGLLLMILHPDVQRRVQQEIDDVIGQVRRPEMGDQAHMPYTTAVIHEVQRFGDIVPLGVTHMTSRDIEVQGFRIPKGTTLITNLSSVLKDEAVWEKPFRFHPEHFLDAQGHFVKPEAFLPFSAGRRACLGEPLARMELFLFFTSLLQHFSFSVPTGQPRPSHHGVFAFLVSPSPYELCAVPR

Question: Which results are given for `CC(=O)O[C@@]12CO[C@@H]1C[C@H](O)[C@@]1(C)C(=O)[C@H](O)C3=C(C)[C@@H](OC(=O)[C@H](O)[C@@H](NC(=O)OC(C)(C)C)c4ccccc4)C[C@@](O)([C@@H](OC(=O)c4ccccc4)[C@H]21)C3(C)C` [DOCETAXEL ANHYDROUS]?
Answer: Activity (4T1 [1]): Active; Cmax [2]: 0.95 µM; Activity (4T1 [3]): inactive; Activity (4T1 [4]): inactive; half-life [5]: 49.1 h

Question: For `CC(=O)O[C@@]12CO[C@@H]1C[C@H](O)[C@@]1(C)C(=O)[C@H](O)C3=C(C)[C@@H](OC(=O)[C@H](OC(=O)CCC(=O)NCCCC[C@H](NC(=O)CC[C@@H](NC(=O)[C@H](C)NC(=O)/C=C/c4ccc(F)cc4Cl)C(N)=O)C(=O)O)[C@@H](NC(=O)OC(C)(C)C)c4ccccc4)C[C@@](O)([C@@H](OC(=O)c4ccccc4)[C@H]21)C3(C)C`, which Cmax [6] is on record?
Answer: The Cmax was 37900 ng/mL.

Question: What about the half-life [7] of the same compound?
Answer: Its half-life is 10.6 min.

Question: And the pIC50 (NCI-H23)?
Answer: The pIC50 was 7.79.

Question: And the half-life [8]?
Answer: The half-life was 10.4 min.

Question: What about the AUC(0-t) at 72 h [9] of the same compound?
Answer: The AUC(0-t) at 72 h was 3.33 µM·h.

Question: What about the clearance [10] of the same compound?
Answer: The clearance was 11.5 mL/min/kg.

Question: And the AUC(0-t) at 24 h [11]?
Answer: Its AUC(0-t) at 24 h is 20700 ng·h/mL.

Question: And the Activity [12]?
Answer: The Activity was “Non-Toxic”.

Question: What about the Drug metabolism [13] of the same compound?
Answer: The Drug metabolism was “Metabolite_Detected”.

Question: What about the AUC(0-inf) [14] of the same compound?
Answer: The AUC(0-inf) was 17300 ng·h/mL.

Question: And the half-life [15]?
Answer: The half-life was 6.6 min.

Question: And the “inhibition (INH)” value (Cytochrome P450 2D6)?
Answer: Its value is “Not Active”.

Question: What about the AUC(0-inf) [16] of the same compound?
Answer: The AUC(0-inf) was 1630 ng·h/mL.

Question: What about the pIC50 (MDA-MB-468) of the same compound?
Answer: The pIC50 was 7.79.

Question: What about the Drug metabolism [17] of the same compound?
Answer: Its Drug metabolism is “Metabolite_Detected”.

Question: And the Vd [18]?
Answer: The Vd was 0.096 L/kg.

Question: And the Cmax [19]?
Answer: The Cmax was 14.7 µM.

Question: And the Cmax [20]?
Answer: The Cmax was 14600 ng/mL.

Question: And the clearance [21]?
Answer: The clearance was 7.13 mL/min/kg.

Question: And the clearance [22]?
Answer: The clearance was 4.28 mL/min/kg.

Question: What about the Tmax [23] of the same compound?
Answer: The Tmax was 15 min.

Question: And the Vd [24]?
Answer: The Vd was 0.08 L/kg.

Question: And the Activity (4T1 [25])?
Answer: Its Activity is “Active”.

Question: What about the dose excreted at 72 h [26] of the same compound?
Answer: Its dose excreted at 72 h is 9.38%.

Question: And the AUC(0-t) at 24 h [27]?
Answer: Its AUC(0-t) at 24 h is 4320 ng·h/mL.

Question: What about the Activity (4T1 [28]) of the same compound?
Answer: Its Activity is “Active”.

Question: And the MRT inf [29]?
Answer: The MRT inf was 15.2 min.

Question: And the Activity [30]?
Answer: The Activity was “Non-Toxic”.

Question: What about the Cmax [31] of the same compound?
Answer: Its Cmax is 15200 ng/mL.

Question: And the Stability [32]?
Answer: Its Stability is “Stable”.
